# Data reported in the EternaBench riboswitch data.
# Test system: MS2 coat protein
# Test: apparent Kd, MS2 coat protein; higher = weaker binding; RNA-MaP array; FMN 200 µM where present
# Method in brief: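 In 100 mM Tris-HCl pH 7.5, 80 mM KCl, 4 mM MgCl2, BSA, DTT, yeast tRNA and Tween-20, SNAP-549-labelled MS2 coat protein was titrated from 0.7 or 1.5 nM, doubling to 3 µM, over designs transcribed by stalled E. coli RNA polymerase on Illumina sequencing-chip clusters. This was done first without ligand, then with ligand held constant. After green signal was normalised to red-channel RNA signal and control-cluster median Fmax, the apparent Kd was taken as the median of filtered per-cluster binding-curve fits.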
# [1] = designed as: OFF switch for flavin mononucleotide, no ligand
# [2] = ligand present: flavin mononucleotide, designed as: OFF switch for flavin mononucleotide
# [3] = designed as: ON switch for flavin mononucleotide, no ligand
# [4] = ligand present: flavin mononucleotide, designed as: ON switch for flavin mononucleotide
Sequence,apparent Kd [1],apparent Kd [2],apparent Kd [3],apparent Kd [4]
AGUUGGCGAGGAUAUACAUGAGGAUCACCCAUGUGAGAGAAUAAAGUGAGGAAGAAAAGUAGAAGGCGCUGACA,47.8 nM,154 nM,–,–
CUCAUGUUAGGAUAUGCGCUCGACCUAGUGGUCGAGCUCUAGCAGAAGGAACAUGAGGAUCACCCAUGUUUGCA,63.3 nM,19.6 nM,–,–
AUUUUAUAAUAGAAGGAGGACUUCAUGAGGAUCACCCAUGUGUUGGUACUUAGGAUAUGUAAUAACAUGAGGAUCACCCAUGUC,–,–,55.9 nM,49.8 nM
GUGGUCAGACAUGAGGAUCACCCAUGUGGAAUAAAUAAGGAGAAGGAUAUGGAAUAUAGGAUAUACCAGAAGGUUUGGUUGGUG,–,–,112 nM,116 nM
GGAUAGGACAGAGGAUAUACGUGCUAGAGAUACUAGCAAAACUUCCUCACAUGAGGAUCACCCAUGUAGAAGGCUGUCCUAUCG,16.7 nM,564 nM,–,–
CUUUUGUGAGGAUAUCAGUAGUAAAAAAAUUAAAUUACUACUGAGAAGGCACAUGAGGAUCACCCAUGUUCCUC,39.1 nM,262 nM,–,–
GAGAGAGGGUGAGGAUAUUCAGUAAUAAUGAUAGAAGAAGGCACAGACAUGAGGAUCACCCAUGUGGGAAUAAUCCAGAGAGAG,–,–,182 nM,207 nM
UAAUUUUGUCAAGGAUAUGUAAUAUAGAUUUGUAAACAUGAGGAUCACCCAUGUAUAUGGUGGGAACAGAAGGUGAAUGGAGAA,196 nM,171 nM,–,–
AACGCUAGACUAGGAUAUCGUUUACAUGAGGAUCACCCAUGUAAAGGGUAUUGUCGUCAUACGAACGAGAAGGAGUCGGUAAAU,10.4 nM,26.5 nM,–,–
GCACUUACGUUAGGAUAUGUAUCGGAAAACGAUACAGAAGGAAUAUGGGAACAUGAGGAUCACCCAUGUUCCUGAGACAAGUGC,–,–,46.5 nM,26.4 nM
CCUAAGGAGGCAGGAUAUAGUGUGGUGGCCGGGCUCCCACGGCGAGCGGCACUAGAAGGGUCACUACAUGAGGAUCACCCAUGU,–,–,73.3 nM,30 nM
AAGUGGUUUAUAUAUUUAGAUAUCAGAAGGCGUGACAUGAGGAUCACCCAUGUGGACUAACAUGACGAGGAUAUGACUAAUUGU,30.4 nM,39.8 nM,–,–
CUGGAUCACGCAGGAUAUUACAUGAGGAUCACCCAUGUCAGGACUGCAAUAUCGUCUCCUCGGUGUGAGAAGGGCGGAAUCAUU,15 nM,27 nM,–,–
UCCUGAUUGAGAGGUAGGAGUGGUAGAAGGCGACCGGUGCCAGAUGACAUGAGGAUCACCCAUGUCGAGGAUAUACCACAGAAU,6.96 nM,13.1 nM,–,–
AUAGAAGUCUAGAAGGACCUAGCUGUAUACCGUCGAGGUAUAUAGCUAGGUAGGAUAUGGGACAUGAGGAUCACCCAUGUGUUG,–,–,32.9 nM,9.19 nM
ACCAGCGAUAUUUCGGUGAGUCAACCAGAAGGGACGAAGCCACAUGAGGAUCACCCAUGUCACUGUCAGGAUAUGGGAAGCGAC,–,–,364 nM,29.5 nM
CGUCCUUAGUGAGGAUAUCAGAAAAUACGGAAAUGAGAAGGCACAUGAGGAUCACCCAUGUAAAUAACGGCCGGCCUUGGCAGC,6.26 nM,13.4 nM,–,–
GAUAGGACAGAGAAGGACGUAGCUAGAGAUACUAGCAUAAAGGUCCAAACAUGAGGAUCACCCAUGUAGGAUAUCUGUCCUAUC,6.47 nM,6.92 nM,–,–
AGCUGUGGCCGAGGAUAUCUAUCCAAUAUAACCGAAAUAUAAUCGGACAUGAGGAUCACCCAUGUAGAGAAGGCGGUCUCAGCA,19.8 nM,25.5 nM,–,–
AAUUGGAUGCAGAAGGCAUGGACGACUCGUCACAUUAACAUGAGGAUCACCCAUGUAAUAAGACAUGAGGAUAUGCAUCCUAAA,–,–,7.68 nM,5.49 nM
GAGUUACAUGAGGAUCACCCAUGUGGUUGUGGAUAAGGAUAUAUGGUAGGAGGAGGAAUGAUAGAAGGUAUUAGGG,–,–,69 nM,45.5 nM
CUAAUGUGAGGAUAUGGUGUUGAUCGCAGGAAGGAGAUUCUCCAGAAGGCACAUGAGGAUCACCCAUGUAGUGA,103 nM,51.1 nM,–,–
GCACUGGAUGUAGGAUAUCAGGACGAUAAGUCCUGAGAAGGACAUGAGGAUCACCCAUGUCUAAUAAACCAGUGCUAUAAUAUA,14.4 nM,18.9 nM,–,–
